Source: ChEMBL document CHEMBL1152452, “Modifications incorporated in CpG motifs of oligodeoxynucleotides lead to antagonist activity of toll-like receptors 7 and 9” (2009)
Active and inactive are the calls of the source.

What was measured:
Mus musculus [1] = test: Immunostimulatory activity in C57BL/6 mouse assessed as induction of MIP-1alpha level in serum at 2 mg/kg, sc after 2 hrs by Luminex multiplex assay; type: functional, organism-based; parameters: dose 2 mg/kg
Outline: (§1)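 Female C57BL/6 mice, 5–6 weeks old, n = 3, received a single 2 mg/kg subcutaneous ODN injection in the right flank. Blood was taken by retro-orbital bleeding 2 h later. Naive mice served as baseline. Representative of three experiments.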

Mus musculus [2] = test: Immunostimulatory activity in C57BL/6 mouse assessed as induction of TNFalpha level in serum at 2 mg/kg, sc after 2 hrs by Luminex multiplex assay; type: functional, organism-based; parameters: dose 2 mg/kg; outline: as §1
Mus musculus [3] = test: Immunostimulatory activity in C57BL/6 mouse assessed as induction of KC level in serum at 2 mg/kg, sc after 2 hrs by Luminex multiplex assay; type: functional, organism-based; parameters: dose 2 mg/kg; outline: as §1
[4] = biological target: T1, Toll-like receptor 9 (Mus musculus) (UniProt Q9EQU3); test: Activation of mouse TLR9 expressed in HEK293 cells assessed as NF-kappaB level at 0.3 ug/mL after 18 hrs by reporter gene assay; type: cell-based
T1 sequence (whole entry): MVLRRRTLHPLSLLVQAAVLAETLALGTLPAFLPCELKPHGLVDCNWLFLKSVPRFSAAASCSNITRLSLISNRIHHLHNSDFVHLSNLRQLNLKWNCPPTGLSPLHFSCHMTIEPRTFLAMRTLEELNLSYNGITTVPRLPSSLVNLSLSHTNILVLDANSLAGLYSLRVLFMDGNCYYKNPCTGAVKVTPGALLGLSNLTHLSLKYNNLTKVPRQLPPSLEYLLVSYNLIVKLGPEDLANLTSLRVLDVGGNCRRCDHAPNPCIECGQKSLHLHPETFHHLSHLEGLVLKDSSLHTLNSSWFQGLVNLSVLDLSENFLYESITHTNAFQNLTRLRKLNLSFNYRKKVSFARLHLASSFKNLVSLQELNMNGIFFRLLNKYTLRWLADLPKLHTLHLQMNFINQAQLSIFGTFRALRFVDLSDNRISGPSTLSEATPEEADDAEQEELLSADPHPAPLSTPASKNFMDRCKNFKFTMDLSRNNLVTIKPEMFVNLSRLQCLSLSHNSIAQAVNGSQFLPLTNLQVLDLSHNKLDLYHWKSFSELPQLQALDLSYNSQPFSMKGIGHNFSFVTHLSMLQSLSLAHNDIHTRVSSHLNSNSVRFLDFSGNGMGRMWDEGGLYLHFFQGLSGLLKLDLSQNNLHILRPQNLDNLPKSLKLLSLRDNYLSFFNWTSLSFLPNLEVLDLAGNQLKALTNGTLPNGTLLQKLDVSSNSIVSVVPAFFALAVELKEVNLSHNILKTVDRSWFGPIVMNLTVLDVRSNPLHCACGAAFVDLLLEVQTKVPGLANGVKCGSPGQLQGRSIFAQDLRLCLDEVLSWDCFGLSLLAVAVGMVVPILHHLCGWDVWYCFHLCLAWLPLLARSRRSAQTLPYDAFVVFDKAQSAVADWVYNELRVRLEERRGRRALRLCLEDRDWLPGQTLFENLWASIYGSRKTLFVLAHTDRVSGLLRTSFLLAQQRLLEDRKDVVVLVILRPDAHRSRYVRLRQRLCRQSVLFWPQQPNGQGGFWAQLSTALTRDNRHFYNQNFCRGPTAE
Outline: (§2)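 HEK293 cells stably expressing mouse TLR9 were transiently transfected with a SEAP reporter for 6 h, then stimulated with ODN at 0.1, 0.3 or 1 μg/mL for 18 h. Reporter expression is given as fold change in NF-κB activity over medium. Representative of two independent experiments.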

[5] = biological target: T1, Toll-like receptor 9 (Mus musculus); test: Activation of mouse TLR9 expressed in HEK293 cells assessed as NF-kappaB level at 0.1 ug/mL after 18 hrs by reporter gene assay; type: cell-based; outline: as §2
J774 = test: Activation of NF-kappaB in mouse J774 cells at 0.5 ug/ml after 1 hr by EMSA; type: cell-based
Outline: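 Murine J774 macrophages in DMEM with 10% FBS and antibiotics, plated at 5×10^6 cells/well. ODNs were given alone or together for 1 h. For inhibition, the agonist ODN at 0.5 μg/mL was co-incubated with the modified ODN at 2.5 μg/mL. Nuclear extracts were resolved by EMSA on native polyacrylamide gels and read by autoradiography.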

[6] = biological target: T1, Toll-like receptor 9 (Mus musculus); test: Activation of mouse TLR9 expressed in HEK293 cells assessed as NF-kappaB level at 1 ug/mL after 18 hrs by reporter gene assay; type: cell-based; outline: as §2
Splenocyte [7] = test: Immunostimulatory activity in C57BL/6 mouse splenocytes assessed as induction of IL6 secretion after 24 hrs by sandwich ELISA; type: functional, cell-based
Outline: (§3)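 C57BL/6 splenocytes (mice 5–8 weeks) at 5 × 10^6 cells/mL in RPMI complete medium. ODNs dissolved in PBS were added and the cells incubated at 37 °C for 24 h. Supernatant IL-12 or IL-6 was measured by sandwich ELISA. Runs were done two or three times, in duplicate per concentration.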

Mus musculus [8] = test: Immunostimulatory activity in C57BL/6 mouse assessed as induction of MCP1 level in serum at 2 mg/kg, sc after 2 hrs by Luminex multiplex assay; type: functional, organism-based; parameters: dose 2 mg/kg; outline: as §1
Splenocyte [9] = test: Immunostimulatory activity in C57BL/6 mouse splenocytes assessed as induction of IL12 secretion after 24 hrs by sandwich ELISA; type: functional, cell-based; outline: as §3
Mus musculus [10] = test: Immunostimulatory activity in C57BL/6 mouse assessed as induction of IL12 level in serum at 2 mg/kg, sc after 2 hrs by sandwich ELISA; type: functional, organism-based; parameters: dose 2 mg/kg; outline: as §1
Mus musculus [11] = test: Immunostimulatory activity in C57BL/6 mouse assessed as induction of IL10 level in serum at 2 mg/kg, sc after 2 hrs by Luminex multiplex assay; type: functional, organism-based; parameters: dose 2 mg/kg; outline: as §1

Measured: Activity

Cc1cn([C@H]2C[C@H](OP(=O)(S)OC[C@H]3O[C@@H](n4ccc(N)nc4=O)C[C@@H]3OP(=O)(S)OC[C@H]3O[C@@H](n4cc(C)c(=O)[nH]c4=O)C[C@@H]3OP(=O)(S)OC[C@H]3O[C@@H](n4cnc5c(=O)[nH]c(N)nc54)C[C@@H]3OP(=O)(S)OC[C@H]3O[C@@H](n4cc(C)c(=O)[nH]c4=O)C[C@@H]3O)[C@@H](COP(=O)(S)O[C@H]3C[C@H](n4ccc(N)nc4=O)O[C@@H]3COP(=O)(S)O[C@H]3C[C@H](n4cc(C)c(=O)[nH]c4=O)O[C@@H]3COP(=O)(S)O[C@H]3C[C@H](n4cc(C)c(=O)[nH]c4=O)O[C@@H]3COP(=O)(S)O[C@H]3C[C@H](n4cnc5c(=O)[nH]c(N)nc54)O[C@@H]3COP(=O)(S)O[C@H]3C[C@H](n4ccc(N)nc4=O)O[C@@H]3COP(=O)(S)O[C@H]3C[C@H](n4cnc5c(N)ncnc54)O[C@@H]3COP(=O)(S)O[C@H]3C[C@H](n4cnc5c(=O)[nH]c(N)nc54)O[C@@H]3COP(=O)(S)O[C@H]3C[C@H](n4cc(C)c(=O)[nH]c4=O)O[C@@H]3COP(=O)(S)O[C@H]3C[C@H](n4ccc(N)nc4=O)O[C@@H]3COP(=O)(S)O[C@H]3C[C@H](n4cc(C)c(=O)[nH]c4=O)O[C@@H]3COP(=O)(S)O[C@H]3C[C@H](n4cnc5c(N)ncnc54)O[C@@H]3COP(=O)(S)O[C@H]3C[C@H](n4cc(C)c(=O)[nH]c4=O)O[C@@H]3COP(=O)(S)O[C@H]3C[C@H](n4ccc(N)nc4=O)O[C@@H]3CO)O2)c(=O)[nH]c1=O (some centres not stated)
active: Mus musculus [1] | Mus musculus [2] | Mus musculus [3] | [4] | [5] | J774 | [6] | Splenocyte [7] Dose-dependent effect | Mus musculus [8] | Splenocyte [9] Dose-dependent effect | Mus musculus [10] | Mus musculus [11]
